SKKanGAS inh – S. pyogenes SKKanGAS growth inhibitors in kanamycin, primary screen, streptokinase expression inhibitor project, SKKanGAS strain, BacTiter-Glo luminescence | 6 h | inhibition, % at 7.5 µM | 1.3% of 300,000 active | AID 1662, 2009;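 active = mean replicate score, as percent of positive control median, at least 50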;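 note: strain carries kanamycin resistance gene driven by streptokinase promoter and grows in 40 µg/ml kanamycin; loss of luminescence reflects streptokinase promoter inhibition or plain growth inhibition; 0% = median of DMSO wells and 100% = positive control at its reference dose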
Mdm2 MdmX PPI – inhibitors of human Mdm2-MdmX association, primary screen, cell-based, luminescence, split luciferase, SaOS-2, uHTS. Protein Mdm4 (Homo sapiens) + E3 ubiquitin-protein ligase Mdm2 (Homo sapiens), …. SaOS-2 split-luciferase Mdm2/MdmX complementation. inhibition, % at 8 µM. 3% of 330,000 active. AID 485346, 2010;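 active = inhibition of at least 50% at 8 µM in the primary screen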
T cruzi inh – inhibitors of intracellular T. cruzi growth, primary screen, luminescence, NIH3T3 host cells | inhibition, % (concentration not given with the values) | AID 1885, 2009 | 1.4% of 300,000 active | T. cruzi beta-gal in NIH3T3, 90 h;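 active = mean inhibition across valid replicates above about 55%, limit read from the data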;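 note: signal also drops with host cell toxicity which is not excluded here; 0% = plate median of DMSO wells and 100% = zero luminescence signal; higher percent means less beta-gal luminescence so fewer parasites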
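compound dosing = single 50 nL compound addition per well in DMSO | material = NIH/3T3 host cells with β-galactosidase reporter T. cruzi | input = 5,000 host fibroblasts per well | timing = ≥90 h infection period, 3 h prior cell attachment | read-out basis = percent inhibition of parasite-derived β-gal signal | detection = GalScreen β-gal luminescence, detergent lysis, 60 min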
Lmaj promast – Leishmania major promastigote growth inhibition, primary screen; Leishmania major promastigotes, resazurin fluorescence viability; inhibition, % at 10 µM; 9% of 200,000 active; in the data active = inhibition above about 50%;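 note: promastigotes grown with compound for 44 hours at 28 °C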
CSC inhib – cancer stem cell viability inhibitors, primary screen, luminescence. cancer stem cell-like cells viability. AID 2717, 2010. inhibition, % at 7.5 µM. 1.1% of 300,000 active; in the data active = inhibition above about 75%; tested in HMLE shEcad cells
Beta cell apopt – inhibitors of cytokine-induced beta cell apoptosis, primary screen, luminescence; INS-1E cytokine-induced death, ATP luminescence, 48 h; percent of positive-control rescue, neutral wells zero; protection from apoptosis, % (test concentration not listed); AID 435005, 2010; 0.8% of 300,000 active;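 active = Every replicate reaches about 75%, or at least half do and their mean reaches it too, limit read from the data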;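 note: 0% = cytokine-treated negative control wells and 100% = positive control rescue; higher means more ATP so stronger rescue from cytokine killing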
Mdm2-MdmX conf – Mdm2-MdmX complex disruptors, retested hits, confirmation, luminescence, single concentration. AID 489028, 2010. Mdm2-MdmX binding, luminescent assay. shares compounds with Mdm2 MdmX PPI. 55% of 10,000 active. inhibition, % at 8 µM; in the data active = inhibition above about 40%
Full FLuc ctr – full-length luciferase signal inhibition, confirmation, counter-screen for Mdm2/MdmX interaction inhibitor project, cell-based, single concentration, SaOS-2; shares compounds with Mdm2 MdmX PPI; SaOS-2 full-length luciferase counterscreen, luminescence; inhibition, % at 8 µM; 77% of 6,200 active; AID 504607, 2011;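 active = mean inhibition at 8 µM reaching about 37%, which flags the compound as non-specific, limit read from the data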;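 note: p53-null SaOS-2 cells with luciferase driven by a doxycycline-inducible promoter; compound on cells about two nights before reading with doxycycline added after day one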
An asterisk follows results filed as active; . = not tested or not shown. This is a sample that favours compounds with a hit; in the whole collection about 9.4% have one here.

SMILES | SKKanGAS inh | Mdm2 MdmX PPI | T cruzi inh | Lmaj promast | CSC inhib | Beta cell apopt | Mdm2-MdmX conf | Full FLuc ctr
COCCOc1ccc(C(F)(F)F)cc1NC(=O)c1ccccc1 | 0 | -4 | 12 | -7 | . | 4 | . | .
CS(=O)(=O)N(CC(O)CON=C1c2ccccc2-c2ccccc21)c1ccc(F)cc1 (stereo not given) | 3 | 13 | 19 | -2 | . | . | . | .
Clc1cccc(OCCN2CCN(CCOc3cccc(Cl)c3)CC2)c1 | 2 | 69* | 51 | 99* | 36 | 20 | 35 | .
N#CC(C#N)=c1ccc2c(c1)N1C3=C(CCCC3)CC3CCCCC31N=2 (stereo not given) | 12 | 67* | 20 | 99* | 19 | 26 | 46* | 38*
CN1C(=O)/C(=C/c2cccc(Cl)c2)Sc2ccc(C(=O)N3CCCC3)cc21 | -1 | 73* | -5 | . | -10 | 6 | 13 | .
COCCN1Cc2cccc(C(=O)Nc3cc(C)cc(C)c3)c2C1=O | 1 | -20 | 4 | 0 | 9 | -2 | . | .
Cc1cccc(NC(=O)c2nc[nH]c2C(=O)NCCCNC(=O)c2[nH]cnc2C(=O)Nc2cccc(C)c2)c1 | . | 73* | . | . | 77* | -6 | 63* | 43*
CCOc1ccc(S(=O)(=O)NCc2ccncc2)cc1NC(=O)c1ccccc1F | -1 | 67* | -7 | . | 8 | -1 | 8 | .
COc1cccc(OC)c1OCc1cc(C2C3CCCC=C3C(C#N)=C(N)C2(C#N)C#N)c(C)cc1C (stereo not given) | 26 | 51* | 17 | 24 | 3 | -8 | 1 | .
CC(C)(C)c1ccc(CS(=O)(=O)CC2(O)CCN(C(=O)c3cccc(C(F)(F)F)c3)CC2)cc1 | -7 | 61* | -11 | -8 | -7 | . | 1 | .
COC(=O)c1cnc(Oc2ccc(NC(=O)NC(=O)c3c(OC)cccc3OC)cc2)cc1C(F)(F)F | 19 | 76* | 29 | . | 41 | 33 | 58* | 80*
O=C(N/N=C/c1ccc[nH]1)c1ccc(COc2cccc3cccnc23)cc1 | 18 | 97* | 16 | 0 | 100* | 100* | 83* | 52*
C=CCn1c(=NC(=O)c2sc3ccccc3c2Cl)sc2cc(S(N)(=O)=O)ccc21 | -4 | 68* | 35 | -7 | 7 | 6 | 35 | .
O=c1c2ccccc2nc(COc2ccccc2)n1/N=C/c1ccc(O)cc1O | 12 | 66* | 57* | . | 67 | 87* | 58* | 31
Cn1ccc2cc(-c3ccc4ncnc(NCc5cccs5)c4c3)ccc21 | . | 64* | . | . | . | 61 | 57* | 25
COCc1cc(=O)[nH]c(Cc2c(Cl)cccc2Cl)n1 | -1 | 15 | -7 | . | . | . | . | .
CCOc1ccc(-n2c(-c3ccc(OC)cc3)c[n+]3c2CCCCC3)cc1 | -5 | 56* | 53 | 100* | 34 | 97* | 47* | 46*
CCCNC(=O)C(Cc1ccc(C(F)(F)P(=O)(OCC)OCC)cc1)NC(=O)c1ccc(C#N)cc1 (stereo not given) | . | 22 | . | . | -34 | -1 | . | .
O=C(Nc1ccc(S(=O)(=O)Nc2nccs2)cc1)c1ccc(=O)[nH]c1 | -3 | -25 | -9 | -6 | -6 | -7 | . | .
O=C(c1ccc(COc2ccc3c(c2)CCC3)o1)N1CCN(c2ccccc2)CC1 | 13 | 11 | 13 | -2 | 30 | 0 | . | .
CCOc1ccc(/C(O)=C2/C(=O)C(=O)N(c3ccccn3)C2c2ccc(C)cc2)c(C)c1 (stereo not given) | 40 | 13 | -6 | . | 1 | -11 | . | .
CC(C)CCNC(=O)CN(Cc1ccco1)C(=O)CCC(=O)Nc1nccs1 | 3 | 3 | -5 | . | -9 | -4 | . | .

Bioassay records deposited in PubChem BioAssay by several laboratories.
